Compounds with a hit are over-represented: about 2% of the library has one in this group of screens.
Apaf1 inhib: inhibitors of human Apaf-1 apoptosome, primary screen, biochemical, DEVD-Rh110 fluorescence, uHTS; Apoptotic protease-activating factor 1 (Homo sapiens), O14727; reconstituted apoptosome caspase-3 activity; inhibition, % at 20 µM; hit rate 0.71% among 330,000; AID 489030, 2010; active means inhibition of at least 40% at 20 µM;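 further: plate controls were DMSO wells for no effect and DEVD-CHO caspase inhibitor wells for full effect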
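System: reconstituted apoptosome with Apaf-1, cytochrome c, caspase-9, procaspase-3, dATP; Signal: Rh110 fluorescence intensity; Schedule: 30 min compound preincubation, 50 min activation, room temperature; Reagent: cytochrome c trigger plus (Z-DEVD)2-Rh110 caspase-3 substrate.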
PP5 inh: PP5 phosphatase inhibitors, primary screen, biochemical, fluorescence; purified PP5c, OMFP substrate fluorescence; Serine/threonine-protein phosphatase 5 (Homo sapiens), P53041; AID 1987, 2009; hit rate 0.18% among 320,000; inhibition, % at 6.7 µM;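 active means inhibition above the campaign's mean inhibition across all tested compounds plus 3 SD, cut at about 9.5% in these data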;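 further: 0% = DMSO only and 100% = 100 µM cantharidin control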
Target sequence (P53041 whole entry, looked up): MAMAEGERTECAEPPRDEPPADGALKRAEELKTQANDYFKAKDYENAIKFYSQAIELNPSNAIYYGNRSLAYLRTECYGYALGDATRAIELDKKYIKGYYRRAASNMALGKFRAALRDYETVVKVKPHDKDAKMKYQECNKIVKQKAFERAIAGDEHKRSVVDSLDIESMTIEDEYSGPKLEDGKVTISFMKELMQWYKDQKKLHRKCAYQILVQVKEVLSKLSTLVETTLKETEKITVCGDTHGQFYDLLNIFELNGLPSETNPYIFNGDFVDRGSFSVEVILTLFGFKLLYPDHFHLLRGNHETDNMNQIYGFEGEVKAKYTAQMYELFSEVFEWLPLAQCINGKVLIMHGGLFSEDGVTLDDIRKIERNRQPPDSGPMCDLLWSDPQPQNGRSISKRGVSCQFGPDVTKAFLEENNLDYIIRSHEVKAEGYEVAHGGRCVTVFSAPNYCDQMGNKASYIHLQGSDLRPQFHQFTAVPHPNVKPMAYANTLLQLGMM
UCH37 inh: inhibitors of human UCH37 deubiquitinase, primary screen, biochemical, Ub-AMC cleavage, fluorescence | purified proteasome/UCH37 | inhibition, % (no concentration beside the values) | Ubiquitin carboxyl-terminal hydrolase isozyme L5 (Homo sapiens), Q9Y5K5 | hit rate 0.33% among 330,000;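 active means mean inhibition over replicate wells above about 20%, limit read from the data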;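 further: 0% = compound-free wells with enzyme and 100% = wells lacking proteasome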
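Test system – human UCH37 enzyme supplied as purified proteasome complex · Incubation – 30 min preincubation with enzyme, 25 min cleavage at room temperature · Detection – AMC fluorescence from Ub-AMC cleavage, excitation 355 nm, emission 460 nm · Benchmarks – no-proteasome wells (full inhibition) and compound-free wells (no inhibition)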
PAD4 FP inh: human PAD4 inhibitors, primary screen, biochemical, fluorescence polarization, 1536-well format | Protein-arginine deiminase type-4 (Homo sapiens), Q9UM07 | recombinant PAD4, RCA probe fluorescence polarization | hit rate 0.41% among 330,000 | inhibition, % at 6.36 µM;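 active means percent inhibition above a cutoff equal to the mean of all tested compounds plus 3 SD, cut at about 15% in these data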;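 further: 0% = PAD4 with RCA probe and DMSO and 100% = probe without PAD4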
GSTO1 counter: inhibitors of recombinant GSTO1, primary screen, counter-screen for RBBP9 inhibitor project, biochemical, fluorescence polarization; Glutathione S-transferase omega-1 (Homo sapiens), P78417; activity-based probe fluorescence polarization; inhibition, % at 5.96 µM; hit rate 1.1% among 300,000; AID 1974, 2009;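 active means inhibition above the campaign mean inhibition plus 3 SD, cut at about 35% in these data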;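 further: 0% = GSTO1-1 with DMSO and 100% = wells lacking GSTO1-1 enzyme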
Target sequence (P78417 whole entry, looked up): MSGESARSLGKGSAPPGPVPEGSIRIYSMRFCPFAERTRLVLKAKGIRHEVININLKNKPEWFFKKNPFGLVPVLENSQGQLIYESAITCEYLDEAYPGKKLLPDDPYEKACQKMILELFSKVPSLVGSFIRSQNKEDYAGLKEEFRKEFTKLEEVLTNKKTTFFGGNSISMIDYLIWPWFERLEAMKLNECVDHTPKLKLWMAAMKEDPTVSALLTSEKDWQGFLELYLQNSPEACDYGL
CTSL1 counter: Fasciola hepatica cathepsin L1 inhibitors, primary screen, counter-screen for PFM18AAP inhibitor project, biochemical, QFRET, fluorogenic peptide substrate. inhibition, % at 5.96 µM. recombinant F. hepatica cathepsin L1, Z-Leu-Arg-MCA fluorescence. hit rate 0.49% among 300,000. AID 1906, 2009;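 active means inhibition above the mean of all tested compounds plus 3 SD, set per screening campaign, cut at about 17% in these data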;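 further: 0% = plate median of test compound wells and 100% = 1 µM Z-Phe-Ala-diazomethylketone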
Apaf-1 inh conf: Apaf-1 inhibitors, single-dose retest, confirmation, biochemical, fluorescence, DEVD-Rh110, 20 µM; inhibition, % at 20 µM; AID 504614, 2011; hit rate 25% among 1,800; shares compounds with Apaf1 inhib; reconstituted apoptosome, caspase-3 DEVD-Rh110 fluorescence;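 active means mean inhibition of at least 40% at 20 µM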;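 further: plate controls were DMSO wells for no effect and DEVD-CHO caspase inhibitor control wells for full effect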
Rh110 quench: Rh110 fluorescence interference by putative Apaf-1 inhibitors, confirmation, artefact control for Apaf-1 inhibitor project, biochemical, 20 µM; shares compounds with Apaf1 inhib; quenched caspase reaction; activation (fluorescence interference), % at 20 µM; 1,800 tested, under 10 active; AID 504615, 2011;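 active means signal rise of 40% or more at 20 µM, treated as a fluorescence artifact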
Apaf1 inh interf: fluorescence interference of Apaf-1 inhibitor hits, dose response, artefact control for Apaf-1 inhibitor project | shares compounds with Apaf1 inhib | fluorescence interference counterscreen, Apaf-1 assay format | IC50, µM | 460 tested, under 10 active | AID 588538, 2011; call rule not given here
Starred values were filed as active, the others as inactive; nt = no result given.

SMILES | Apaf1 inhib | PP5 inh | UCH37 inh | PAD4 FP inh | GSTO1 counter | CTSL1 counter | Apaf-1 inh conf | Rh110 quench | others
COc1ccc(N=C2C(=Nc3ccc(OC)cc3)N(c3ccc(OC)cc3)C(=S)N2c2ccccc2)cc1 | 75* | 0 | 7 | -2 | 2 | 1 | 7 | 9
CCCCCc1cc(=O)oc2c(C(CCN3CCCCC3)c3ccc4c(c3)OCO4)c(OC)cc(OC)c12 (configuration not stated) | 66* | 2 | -3 | -1 | 2 | 3 | 39 | 18
Cc1ccc(COc2ccc(C=NNC(=O)c3ccc(CN4CCOCC4)cc3)cc2)cc1 | nt | nt | 4 | nt | nt | nt | nt | nt
Cc1ccc(NC(=S)Nc2cccc3cnccc23)c(C)c1 | 96* | 4 | 4 | -13 | 2 | 6 | 13 | 0
COc1ccccc1N(CC(=O)NN=C(C)c1cccc(Br)c1)S(C)(=O)=O | nt | nt | -2 | nt | nt | nt | nt | nt
CN1CCN(S(=O)(=O)c2ccc(SCCOc3ccc(Cl)cc3)nc2)CC1 | 51* | 3 | 3 | -2 | nt | nt | 15 | 7
CCOC(=O)C1=C(N)n2c(sc(=Cc3cccs3)c2=O)=C(C(=O)OCC)C1c1cccs1 (configuration not stated) | nt | nt | 8 | nt | nt | nt | nt | nt
Cc1cc2cc(CNC(=O)Nc3cccc(Cl)c3)ccc2n1C | 49* | 3 | 4 | 0 | -4 | -1 | 12 | 2
COc1ccc(-c2nn(-c3ccccc3)cc2/C=C2/SC(=S)N(CCC(=O)O)C2=O)cc1 | 17 | 2 | 9 | 0 | -12 | 8 | nt | nt
O=C1CCN(Cc2ccccc2)C=C1c1ccc(Cl)cc1 | 47* | nt | 1 | -1 | nt | nt | 5 | 4
COC(=O)C(=NNc1ccccc1C)N1CCCc2ccccc21 | nt | nt | 1 | nt | nt | nt | nt | nt
NC(N)=NN=Cc1ccc(OCc2ccccc2)cc1 | nt | nt | 3 | nt | nt | nt | nt | nt
COc1cc(C(C(=O)NC2CCCC2)N(Cc2ccco2)C(=O)c2snc(C(N)=O)c2N)cc(OC)c1OC (configuration not stated) | 2 | 0 | -72 | 2 | 4 | -2 | nt | nt
C#CCOCCOCCOCCNc1nc(N2CCN(C(=O)CCCCCCCCCCNC(=O)[C@H]([C@@H](C)CC)n3cc(CCCCCN)nn3)CC2)nc(N2CCN(C(=O)CCCCCCCCCCNC(=O)[C@H](CCCCN)n3cc(CCCC(=O)O)nn3)CC2)n1 | 56* | 3 | nt | 1 | 4 | 2 | 28 | 20
COC(=O)NCc1ccc(Cl)c(Cl)c1 | -71 | 0 | -2 | 0 | -1 | 2 | nt | nt
COc1ccccc1N1CCN(C(c2cccs2)C(C)NS(=O)(=O)c2ccccc2)CC1 (configuration not stated) | 55* | 3 | 2 | -2 | -3 | 3 | 46* | 3 | Apaf1 inh interf=>100
Cc1ccc2c(c1)C(=O)C(=O)N2Cc1ccc(Cl)cc1 | 40* | nt | -3 | 5 | nt | nt | 24 | 7
Cc1ccc(-c2c(C(=O)NN=Cc3ccoc3)nnn2-c2nonc2N)cc1 | nt | nt | 2 | nt | nt | nt | nt | nt
O=C1CCC/C1=C/Nc1ccc(Cl)cc1 | -10 | -1 | 6 | 1 | 2 | 4 | nt | nt
Cc1cc(/C=C2\SC(=O)N(C)C2=O)c(C)n1-c1ccc(O)cc1 | 71* | 6 | 3 | 0 | 25 | -3 | 18 | 9
CN(C)CCNC(=O)C(=O)NCC1OCCN1S(=O)(=O)c1cc(F)ccc1F (configuration not stated) | 47* | 0 | 2 | -5 | 1 | 4 | 21 | 5
Cc1oc2c(cc(NS(=O)(=O)c3ccc(C(C)C)cc3)c3ccccc32)c1C(=O)O | 24 | 3 | nt | -5 | 4 | -5 | nt | nt
CCCCCCCCCCOC(=O)Cn1c(COc2cccc(C)c2)[n+](C)c2ccccc21 | 79* | 5 | nt | 1 | 5 | 6 | 77* | 34 | Apaf1 inh interf=>100
CN(c1ccccc1)S(=O)(=O)c1cccc(C(=O)NCc2ccccc2CN2CCCC2)c1 | 52* | 2 | -1 | -9 | nt | nt | 21 | 6
CCN(Cc1ccccc1)S(=O)(=O)c1ccc(C(=O)N(CCCN(C)C)c2nc3cc4c(cc3s2)OCCO4)cc1 | 41* | 3 | 6 | 1 | 3 | 8 | 20 | 5
SMILES | Apaf1 inhib | PP5 inh | UCH37 inh | PAD4 FP inh | GSTO1 counter | CTSL1 counter | Apaf-1 inh conf | Rh110 quench | others
CCCCCCCCCCCCCCCC(O)C(N)CO (configuration not stated) | 80* | -4 | 5 | 3 | 2 | -1 | 21 | 13
NC(=O)CSc1nc2scc(-c3ccc(Cl)cc3)c2c(=O)n1Cc1ccccc1 | 47* | 0 | 5 | -3 | -3 | -8 | 18 | 2
CC(=NOCC(=O)Nc1c(C)cc(C)cc1C)c1ccc2c(c1)OCCO2 | nt | nt | 5 | nt | nt | nt | nt | nt
Nc1ccc2ncccc2c1 | 86* | -2 | 4 | -5 | 27 | 3 | 19 | -3
Cc1ccc(S(=O)(=O)NN=C/C=C/c2ccccc2)cc1 | nt | nt | 6 | nt | nt | nt | nt | nt
O=C(CNC(=O)c1ccncc1)NN=Cc1cc(Br)ccc1OCc1ccccc1 | nt | nt | 3 | nt | nt | nt | nt | nt
COc1ccc(NC(C)C(=O)NN=Cc2c(O)ccc3ccccc23)cc1 (configuration not stated) | nt | nt | 1 | nt | nt | nt | nt | nt
Cc1cc2cc(CNC(=O)c3ccc(S(=O)(=O)N(C)C)cc3)ccc2n1C | 45* | -1 | 4 | 3 | 4 | -2 | 9 | 8
C/C(=N\NC(=O)Cc1cc(=O)[nH][nH]1)c1cccc([N+](=O)[O-])c1 | 51* | 1 | nt | -5 | 45* | -2 | 11 | -2
CN1CCN(c2nc(-c3ccc(C(C)(C)C)cc3)nc3ccccc23)CC1 | 43* | 5 | 2 | -6 | 15 | -4 | 20 | 12
CCCCCCCCCC(=O)O | -10 | nt | 2 | -2 | nt | nt | nt | nt
O=C1c2cccc3cccc(c23)C(=O)N1CC1CCCO1 (configuration not stated) | -1 | 1 | -149 | -2 | 6 | -1 | nt | nt
COc1ccc(-c2nc(N)ncc2-c2csc(C)n2)c(O)c1 | 6 | 0 | 8 | -7 | 5 | 2 | nt | nt
COc1cc(O)c(C=NNC(=O)c2ccncc2)c(OC)c1[N+](=O)[O-] | nt | nt | 14 | nt | nt | nt | nt | nt
Cc1ccc(S(=O)(=O)Nc2c(O)ccc3ccccc23)cc1 | 8 | 0 | -4 | -13 | 23 | 0 | nt | nt
COC(=O)C1=C(C)N(Cc2ccccc2)C(=NCC(C)C)N[C@H]1c1cccc(C(F)(F)F)c1 | 58* | nt | 2 | -1 | nt | nt | 13 | 4
COC(=O)C1=C(C)N(Cc2ccccc2)C(=NCC(C)C)N[C@H]1c1cccc(F)c1 | 44* | nt | 4 | 2 | nt | nt | 5 | -1

Compound activity (PubChem BioAssay)
